Measurements as given in ChEMBL document CHEMBL4257469, “Deciphering the role of hydrophobic and hydrophilic bile acids in angiogenesis using in vitro and in vivo model systems” (Medchemcomm, 2017).
Active and inactive are the calls of the source. No cut-off for these calls is given here.

Legend:
Danio rerio [1] = species: Danio rerio; assay: Toxicity in zebrafish embryo assessed as reduction in embryo survival up to 50 uM; assay type: organism-based; conditions: in vivo
HUVEC [2] = assay: Cytotoxicity against HUVEC assessed as reduction in cell death up to 12.5 uM after 24 hrs by MTT assay; assay type: cell-based; conditions: human
Summary of the method: (§1)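 HUVECs (passages 2–5, complete EBM-2) seeded at 5 × 10³ cells/well and left 24 h to adhere. Serum-starved 4 h, then exposed to bile acids (serial dilutions, 100 to 6.25 μM) in complete medium for 24 h. MTT added for 4 h at 37 °C, formazan dissolved in DMSO, absorbance read at 550 nm. Run in triplicate; three independent experiments.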

HUVEC [3] = assay: Antiangiogenic activity in HUVEC assessed as inhibition of endothelial tube formation at 25 uM after overnight incubation by inverted microscopic analysis; assay type: functional, cell-based; conditions: Homo sapiens
Summary of the method: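 HUVECs at passages 2–5 were seeded at 2 × 10^5 cells per well on a gelled basement membrane matrix, made as Matrigel mixed 1:1 with plain EBM-2. Bile acids were added at 12.5 and 25 μM, with DMSO as vehicle control, and cells were treated overnight. Bright-field images were taken at 10× from five fields per well. Nodes and tube lengths were quantified. Runs were in triplicate; statistics by one-way ANOVA (Dunnett).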

Danio rerio [4] = species: Danio rerio; assay: Antiangiogenic activity in Tg(fli:eGFP) zebrafish embryo assessed as effect on phynotypic changes at 6.25 to 12.5 uM after 72 hrs post fertilization by fluorescence microscopic analysis; assay type: functional, organism-based
Summary of the method: (§2)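 Tg(fli1:eGFP) zebrafish embryos were selected at 48 hpf, 20–25 per well, and exposed to bile acids at 6.25, 12.5 and 25 μM in embryo water from DMSO stocks. Vehicle was 0.1% DMSO. At 72 hpf the solutions were replaced with fresh embryo water. Embryos were anesthetized with tricaine and imaged by stereo and fluorescence microscopy for sub-intestinal vessel sprouting and branching. Two experiments, 50 embryos per group.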

HUVEC [5] = assay: Cytotoxicity against HUVEC assessed as reduction in cell viability at 6.25 to 100 uM after 24 hrs by MTT assay; assay type: cell-based; conditions: human
Summary of the method: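 HUVECs at passages 2–5 were seeded at 5 × 10^3 cells per well in complete EBM-2 and allowed to adhere for 24 h. They were serum-starved 4 h, then given serially diluted bile acids (100 to 6.25 μM) in complete medium for 24 h. MTT was added for 4 h at 37 °C. Formazan was dissolved in DMSO and absorbance read at 550 nm. Three independent experiments.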

Danio rerio [6] = species: Danio rerio; assay: Toxicity in Tg(fli:eGFP) zebrafish embryo assessed as embryo death at 25 uM after 72 hrs post fertilization by fluorescence microscopic analysis; assay type: organism-based; conditions: in vivo
Summary of the method: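 Tg(fli1:eGFP) embryos selected at 48 hpf, 20–25 per well, raised at 28.5 °C. Bile acids (DMSO stock, diluted in embryo water) given at 6.25, 12.5 or 25 μM; 0.1% DMSO as vehicle control. Solutions replaced with fresh water at 72 hpf, embryos anaesthetised with tricaine and sub-intestinal vessels imaged by fluorescence. Scored as percentage of embryos; two experiments, 50 embryos/group.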

Danio rerio [7] = species: Danio rerio; assay: Antiangiogenic activity in Tg(fli:eGFP) zebrafish embryo assessed as abnormality in vasculature in developing embryos at 25 uM after 72 hrs post fertilization by fluorescence microscopic analysis; assay type: functional, organism-based; conditions: 12.5 uM, in the assay text read “12.5 uM” for “25 uM”; summary of the method: as §2
Danio rerio [8] = species: Danio rerio; assay: Antiangiogenic activity in Tg(fli:eGFP) zebrafish embryo assessed as vascular modification by measuring formation of irregular pattern of branches at 12.5 uM after 72 hrs post fertilization by fluorescence microscopic analysis; assay type: functional, organism-based; summary of the method: as §2
Danio rerio [9] = species: Danio rerio; assay: Pro-angiogenic activity in Tg(fli:eGFP) zebrafish embryo assessed as thickening of vessels at 6.25 uM after 72 hrs post fertilization by fluorescence microscopic analysis; assay type: functional, organism-based; summary of the method: as §2
Danio rerio [10] = species: Danio rerio; assay: Pro-angiogenic activity in Tg(fli:eGFP) zebrafish embryo assessed as sprouting of vessels at 6.25 uM after 72 hrs post fertilization by fluorescence microscopic analysis; assay type: functional, organism-based; summary of the method: as §2
HUVEC [11] = assay: Antiangiogenic activity in HUVEC assessed as inhibition of endothelial tube formation at 12.5 to 25 uM after overnight incubation by inverted microscopic analysis; assay type: functional, cell-based; conditions: Homo sapiens
Summary of the method: (§3)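 Wells coated with Matigel:plain EBM-2 (1:1). HUVECs added at 2 × 10⁵ cells/well with bile acid (12.5 or 25 μM) or vehicle and left overnight. Bright-field images at 10× from five fields per well; nodes and tube lengths counted. Triplicate, three independent experiments; one-way ANOVA with Dunnett's test.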

Danio rerio [12] = species: Danio rerio; assay: Toxicity in zebrafish embryo assessed as reduction in embryo survival at 3.25 uM; assay type: organism-based; conditions: in vivo
HUVEC [13] = assay: Cytotoxicity against HUVEC assessed as cell death at 100 uM after 24 hrs by MTT assay relative to control; assay type: cell-based; conditions: human; summary of the method: as §1
HUVEC [14] = assay: Cytotoxicity against HUVEC assessed as reduction in cell viability at >25 uM after 24 hrs by MTT assay; assay type: cell-based; conditions: human; summary of the method: as §1
HUVEC [15] = assay: Antiangiogenic activity in HUVEC assessed as decrease in tube length at 12.5 uM after overnight incubation by inverted microscopic analysis; assay type: functional, cell-based; conditions: Homo sapiens; summary of the method: as §3
HUVEC [16] = assay: Antiangiogenic activity in HUVEC assessed as decrease in number of nodes at 12.5 uM after overnight incubation by inverted microscopic analysis; assay type: functional, cell-based; conditions: Homo sapiens; summary of the method: as §3
HUVEC [17] = assay: Antimigratory activity in HUVEC assessed as reduction in wound healing at 12.5 uM after 18 to 24 hrs by phase contrast microscopic analysis; assay type: functional, cell-based; conditions: Homo sapiens
Summary of the method: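 HUVECs grown to a confluent monolayer in 12-well plates and serum-deprived overnight. Scratched with a p200 tip, washed with DPBS, then given complete EBM-2 with 12.5 μM bile acid or DMSO vehicle. Imaged from a marked reference point at 0 h and after 18–24 h (phase contrast, 10×); percentage of migrated cells versus control. Triplicate; Dunnett's test.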

Danio rerio [18] = species: Danio rerio; assay: Toxicity in Tg(fli:eGFP) zebrafish embryo assessed as embryo death at 3 uM after 72 hrs post fertilization by fluorescence microscopic analysis; assay type: organism-based; conditions: in vivo
HUVEC [19] = assay: Decrease in VEGFR1 m-RNA expression in HUVEC at 12.5 uM after 12 to 24 hrs by RT-qPCR analysis relative to control; assay type: functional, Homo sapiens
Summary of the method: (§4)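 HUVECs treated with 12.5 μM bile acid or DMSO for 12 and 24 h. Total RNA extracted and 1 μg reverse-transcribed. SYBR-green qPCR for VEGFR1/VEGFR2: 95 °C 10 min, then 40 cycles of 95 °C 5 s / 60 °C 30 s. ΔΔCT normalised to GAPDH and expressed as fold change over control; repeated twice.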

HUVEC [20] = assay: Decrease in VEGFR2 m-RNA expression in HUVEC at 12.5 uM after 12 to 24 hrs by RT-qPCR analysis relative to control; assay type: functional, Homo sapiens; summary of the method: as §4
HUVEC [21] = assay: Antiangiogenic activity in HUVEC assessed as induction of irregular stress fiber formation at 12.5 uM after overnight incubation by FITC-conjugated phalloidin staining based confocal microscopic analysis; assay type: functional, cell-based; conditions: Homo sapiens
Summary of the method: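 HUVECs grown to 70% confluency on coverslips and treated with bile acids overnight. Fixed in 4% paraformaldehyde for 5 min and blocked with 1% BSA/0.1% Triton X-100 for 2 h. Stained with anti-VE-cadherin (1:200, 4 °C overnight) plus Alexa-488 secondary, FITC-phalloidin (1:100) for F-actin, and DAPI. Confocal imaging; repeated twice.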

HUVEC [22] = assay: Cytotoxicity against HUVEC assessed as cell death after 24 hrs by MTT assay relative to control; conditions: human

C[C@H](CCC(=O)O)[C@H]1CC[C@H]2[C@@H]3[C@H](O)C[C@@H]4C[C@H](O)CC[C@]4(C)[C@H]3C[C@H](O)[C@]12C [CHOLIC ACID]
Activity (Danio rerio [1]): Non-Toxic
Activity (HUVEC [2]): Non-Toxic
Activity (HUVEC [3]): Active
Activity (Danio rerio [4]): inactive
Activity (HUVEC [5]): Non-Toxic

C[C@H](CCC(=O)O)[C@H]1CC[C@H]2[C@@H]3CC[C@@H]4C[C@H](O)CC[C@]4(C)[C@H]3C[C@H](O)[C@]12C [DEOXYCHOLIC ACID]
Activity (Danio rerio [1]): Non-Toxic
Activity (HUVEC [2]): Non-Toxic
Activity (HUVEC [3]): Active
Activity (Danio rerio [6]): Toxic
Activity (Danio rerio [7]): Active
Activity (Danio rerio [8]): Active
Activity (Danio rerio [9]): Active
Activity (Danio rerio [10]): Active
Activity (HUVEC [5]): Non-Toxic

C[C@H](CCC(=O)O)[C@H]1CC[C@H]2[C@@H]3CC[C@@H]4C[C@H](O)CC[C@]4(C)[C@H]3CC[C@]12C [LITHOCHOLIC ACID]
Activity (HUVEC [11]): Active
Activity (Danio rerio [12]): Toxic
Activity (HUVEC [2]): Non-Toxic
Activity (HUVEC [13]): 75%
Activity (HUVEC [14]): Toxic
Activity (HUVEC [15]): Active
Activity (HUVEC [16]): Active
Activity (HUVEC [17]): Active
Activity (Danio rerio [18]): Toxic
fold change (FC) (HUVEC [19]): 2
fold change (FC) (HUVEC [20]): 2
Activity (HUVEC [21]): Active
Activity (HUVEC [22]): Toxic
